Measured values taken from ChEMBL document CHEMBL3425475, “Identification of indole inhibitors of human hematopoietic prostaglandin D2 synthase (hH-PGDS)” (Bioorg Med Chem Lett, 2015).
pEC50, pIC50, pKd: −log10 of the molar value. ≈ marks a conversion by molar mass, not a printed value.

Assays:
[1] = target: T1, Hematopoietic prostaglandin D synthase (Homo sapiens, UniProt O60760); assay: Inhibition HPGDS in human MEG01 cells assessed as reduction in PGD2 production incubated for 30 mins followed by stimulation with 5 uM ionomycin for 30 mins by enzyme immunoassay method; type: cell-based, MEG-01
Outline: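 MEG-01 cells were differentiated with 0.1 µM PMA for 16 h, then plated. Inhibitor was added in concentration response, 10 µM–0.15 nM, for 30 min at 37 °C, followed by 5 µM ionomycin for 30 min at 37 °C. Secreted PGD2 in the medium was quantified by PGD2-MOX EIA.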

[2] = target: T1, Hematopoietic prostaglandin D synthase; assay: Binding affinity to human HPGDS expressed in Escherichia coli by isothermal titration calorimetry
Outline: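 Recombinant wild-type hH-PGDS, expressed in E. coli and purified by cation exchange and gel filtration. Ligand, typically 500 µM at experimentally determined concentration, titrated in 2 µL aliquots into 30–40 µM protein. Reverse titrations (protein into ligand) used where ligand solubility was low. Values are means of at least two independent experiments.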

[3] = Solubility of the compound; type: physicochemical
[4] = target: T1, Hematopoietic prostaglandin D synthase; assay: Binding affinity to human HPGDS expressed in Escherichia coli using 1-phenylpyrazole-4-carboxylic acid/6-(3-fluorophenyl)pyridine-3-carboxamide as reporter probe by ligand-observed 1D NMR T1rho binding assay
Outline: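 Ligand-observed NMR displacement of reporter molecules from recombinant E. coli-expressed wild-type hH-PGDS. Active-site binding of the reporters was confirmed by competition with a known inhibitor. Kd was calculated from the extent of reporter displacement at two compound concentrations, using the experimentally determined reporter and compound concentrations in an exact mathematical expression. Values are means of at least two independent experiments.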

[5] = target: T1, Hematopoietic prostaglandin D synthase; assay: Inhibition human HPGDS expressed in Escherichia coli assessed as reduction in GST enzymatic activity using MCBL and glutathione incubated for 30 mins by fluorescence based assay
Outline: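 Compound was preincubated 30 min with enzyme at 1.5 µg/ml in 50 mM Tris, 2 mM MgCl2, 0.1% CHAPS. MCBL (0.4 mM, added solution) and glutathione were then added, and fluorescence (ex 360/em 460) was read at once and again after 30 min. Readings were normalised to DMSO wells (0%) and a control inhibitor (100%). Values are means of at least two independent experiments.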

[6] = target: T1, Hematopoietic prostaglandin D synthase; assay: Inhibition fluorescein-conjugated ligand binding to human HPGDS expressed in Escherichia coli by fluorescence polarization assay
Outline: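 Recombinant E. coli-expressed hH-PGDS. Displacement of a fluorescein-conjugated potent hH-PGDS inhibitor by compound was followed in dose-response by fluorescence polarization, excitation 470 nm and emission 530 nm. The assay was adapted from a commercial kit.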

T1 sequence (O60760 whole entry): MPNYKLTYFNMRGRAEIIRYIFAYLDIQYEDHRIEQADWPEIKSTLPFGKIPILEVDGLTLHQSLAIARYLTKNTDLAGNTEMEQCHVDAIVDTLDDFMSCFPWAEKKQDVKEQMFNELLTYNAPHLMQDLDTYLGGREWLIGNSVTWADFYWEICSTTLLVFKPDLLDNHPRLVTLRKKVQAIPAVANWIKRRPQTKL

O=C(NC1CCN(CC(F)(F)F)CC1)c1ccc(-c2cccc(F)c2)nc1
pEC50 [1]: 7.46
pKd [2]: 7.70
solubility [3]: 2.6 µM (≈ 0.992 µg/mL)
pKd [4]: 8.02
pIC50 [5]: 6.70

c1ccc(-c2ncc(-c3cc[nH]n3)s2)cc1
pEC50 [1]: 6.96
pKd [2]: 6.52
solubility [3]: 1.4 µM (≈ 0.318 µg/mL)
pKd [4]: 7.29
pIC50 [5]: 7.64

COc1cccc(-c2ccc(C(=O)NC3CCN(CC(F)(F)F)CC3)cn2)c1
pEC50 [1]: 6.89
pIC50 [6]: 6.68
pKd [2]: 7.92
solubility [3]: 4.2 µM (≈ 1.65 µg/mL)
pKd [4]: 7.36
pIC50 [5]: 7.22

CC(C)(O)c1nc(-c2ccc(CNC(=O)c3cnc(-c4ccccn4)nc3)cc2)no1
pEC50 [1]: 7.13
pKd [2]: 7.46
pKd [4]: 7.64
pIC50 [5]: 7.15

CN(C)CCCC(=O)Nc1cncc(-c2cccc3[nH]ccc23)c1
pIC50 [6]: 6.09
solubility [3]: 84 µM (≈ 27.1 µg/mL)
pKd [4]: 6.24
pIC50 [5]: 6.74

CN(C)CCC(=O)Nc1cncc(-c2cccc3[nH]ccc23)c1
pEC50 [1]: 6.46
pIC50 [6]: 6.34
pKd [2]: 6.68
solubility [3]: 95 µM (≈ 29.3 µg/mL)
pKd [4]: 6.47
pIC50 [5]: 6.52

COCCCNC(=O)c1nc(-c2cccc3[nH]ccc23)no1
pIC50 [6]: 5.54
solubility [3]: 77 µM (≈ 23.1 µg/mL)
pKd [4]: 6.19
pIC50 [5]: 6.77

O=C(CCc1cccnc1)Nc1cncc(-c2cccc3[nH]ccc23)c1
pKd [4]: 7.30
pIC50 [5]: 7.59

CCC(=O)Nc1cncc(-c2cccc3[nH]ccc23)c1
pKd [4]: 7.22
pIC50 [5]: 7.49

O=C1CC[C@@H](C(=O)Nc2cncc(-c3cccc4[nH]ccc34)c2)N1
pKd [4]: 6.52
pIC50 [5]: 7.46

O=C(Cn1cnnn1)Nc1cncc(-c2cccc3[nH]ccc23)c1
pKd [4]: 6.70
pIC50 [5]: 7.37

O=C(CCN1CCCCC1)Nc1cncc(-c2cccc3[nH]ccc23)c1
pKd [4]: 6.00
pIC50 [5]: 6.89

Cn1cncc1CC(=O)Nc1cncc(-c2cccc3[nH]ccc23)c1
pKd [4]: > 4.70
pIC50 [5]: 5.92

O=C(NC1CCN(CC(F)(F)F)CC1)c1ccc(Oc2ccccc2)nc1
pKd [4]: 7.22
pIC50 [5]: 7.51

O=C(NC1CCN(CC(F)(F)F)CC1)c1ccc(N2CCCCC2)nc1
pKd [4]: > 7.00
pIC50 [5]: 7.32

O=C(NC1CCN(CC(F)(F)F)CC1)c1ccc(N2CCCC2)nc1
pKd [4]: 6.70
pIC50 [5]: 6.64

CN(C)c1ccc(C(=O)NC2CCN(CC(F)(F)F)CC2)cn1
pKd [4]: 4.85

O=C(NC1CCN(CC(F)(F)F)CC1)c1ccc(N2CCOCC2)nc1
pKd [4]: 6.40
pIC50 [5]: 6.49

O=C(NC1CCN(CC(F)(F)F)CC1)c1ccc(N2CCNCC2)nc1
pKd [4]: 4.89

O=C1CN(c2ccc(C(=O)NC3CCN(CC(F)(F)F)CC3)cn2)CCN1
pKd [4]: 6.00
pIC50 [5]: 6.23

O=C(NC1CCN(CC(F)(F)F)CC1)c1ccc(-c2cc[nH]c(=O)c2)nc1
pKd [4]: 6.70
pIC50 [5]: 7.15

COc1cc(-c2ccc(C(=O)NC3CCN(CC(F)(F)F)CC3)cn2)ccn1
pKd [4]: 5.70

O=C(NC1CCN(CC(F)(F)F)CC1)c1ccc(-c2cccc(=O)[nH]2)nc1
pKd [4]: 6.40
pIC50 [5]: 7.15

O=C(NC1CCN(CC(F)(F)F)CC1)c1ccc(-c2ccc(=O)[nH]c2)nc1
pKd [4]: 5.00

NC(=O)c1ccc(-c2cccc(F)c2)nc1
pKd [2]: 6.10

O=C(O)c1cnn(-c2ccccc2)c1
pKd [2]: 3.85
